Beta cell apopt – beta cell apoptosis inhibition; AID 435005; hit rate 0.8% among 300,000; protection from apoptosis, % (concentration not given with the values); INS-1E cytokine-induced death, ATP luminescence, 48 h; percent of positive-control rescue, neutral wells zero;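 active = Every replicate reaches about 75%, or at least half do and their mean reaches it too, limit read from the data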;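 also: higher means more ATP so stronger rescue from cytokine killing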
SKKanGAS inh – SKKanGAS growth inhibition; S. pyogenes SKKanGAS, kanamycin growth, BacTiter-Glo, 6 h; inhibition, % at 7.5 µM; hit rate 1.3% among 300,000; AID 1662;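 active = mean replicate score, as percent of positive control median, at least 50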;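 also: strain carries kanamycin resistance gene driven by streptokinase promoter and grows in 40 µg/ml kanamycin; loss of luminescence reflects streptokinase promoter inhibition or plain growth inhibition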
Calb FLC – C. albicans growth modulation with fluconazole; C. albicans CaCi-2 (fluconazole-resistant clinical isolate) + fluconazole, Alamar Blue growth, 48 h; growth inhibition, % (concentration not given with the values); hit rate 0.57% among 300,000; AID 1979;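 active = growth inhibition above about 58% in most replicates, limit read from the data, passing the limit was not always enough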;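 also: all wells also contain fluconazole at 8 µg/ml as a sub-toxic cotreatment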
T cruzi inh – blocks replication of Trypanosoma cruzi; hit rate 1.4% among 300,000; T. cruzi beta-gal in NIH3T3, luminescence, 90 h; inhibition, % (no concentration beside the values);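 active = mean inhibition across valid replicates above about 55%, limit read from the data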;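 also: signal also drops with host cell toxicity which is not excluded here; higher percent means less beta-gal luminescence so fewer parasites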
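System: NIH/3T3 fibroblasts plus reporter T. cruzi. Medium: DMEM plus 2% FBS. Probe or stimulus: 5000 reporter trypomastigotes per well. Compound: single 50 nL compound addition per well in DMSO. Incubation: co-culture of at least 90 h after 3 h attachment. Detection: GalScreen β-gal luminescence, detergent lysis, 60 min. Evaluation: parasite load inhibition, %.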
CSC inhib – cancer stem cell inhibition. inhibition, % at 7.5 µM. cancer stem cell-like cells viability, luminescence. AID 2717. hit rate 1.1% among 300,000; in the data active = inhibition above about 75%; tested in HMLE shEcad cells
Mdm2 MdmX PPI – human Mdm2/MdmX binding inhibition; SaOS-2 split-luciferase Mdm2/MdmX complementation, luminescence; O15151+Q00987; hit rate 3% among 330,000; AID 485346; inhibition, % at 8 µM;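 active = inhibition of at least 50% at 8 µM in the primary screen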
Target sequence (O15151 whole entry, looked up): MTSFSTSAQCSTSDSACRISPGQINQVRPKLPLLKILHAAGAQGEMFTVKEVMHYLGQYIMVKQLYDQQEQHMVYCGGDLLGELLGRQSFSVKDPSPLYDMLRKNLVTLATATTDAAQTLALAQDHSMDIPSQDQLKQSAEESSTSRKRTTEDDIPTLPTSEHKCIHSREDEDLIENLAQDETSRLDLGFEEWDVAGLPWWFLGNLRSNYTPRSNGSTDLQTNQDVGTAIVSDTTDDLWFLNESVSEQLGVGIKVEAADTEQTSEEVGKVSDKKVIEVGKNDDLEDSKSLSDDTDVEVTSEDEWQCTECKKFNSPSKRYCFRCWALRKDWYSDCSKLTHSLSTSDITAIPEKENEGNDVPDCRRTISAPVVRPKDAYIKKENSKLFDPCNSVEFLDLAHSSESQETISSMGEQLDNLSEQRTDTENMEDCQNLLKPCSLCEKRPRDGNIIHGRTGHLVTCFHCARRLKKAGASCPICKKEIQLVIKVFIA
Target sequence (Q00987 whole entry, looked up): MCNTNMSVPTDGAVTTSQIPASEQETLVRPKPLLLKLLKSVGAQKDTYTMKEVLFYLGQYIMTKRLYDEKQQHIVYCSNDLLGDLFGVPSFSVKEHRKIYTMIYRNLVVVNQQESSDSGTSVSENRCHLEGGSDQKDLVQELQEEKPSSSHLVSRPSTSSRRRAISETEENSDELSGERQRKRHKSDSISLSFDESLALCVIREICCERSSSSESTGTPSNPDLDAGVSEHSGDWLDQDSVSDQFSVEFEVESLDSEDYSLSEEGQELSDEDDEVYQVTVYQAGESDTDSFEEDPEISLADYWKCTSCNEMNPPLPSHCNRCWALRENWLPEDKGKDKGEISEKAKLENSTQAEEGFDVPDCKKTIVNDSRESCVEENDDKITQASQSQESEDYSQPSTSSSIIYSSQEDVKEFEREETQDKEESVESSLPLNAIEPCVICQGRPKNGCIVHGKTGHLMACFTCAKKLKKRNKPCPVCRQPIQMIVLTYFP
Mdm2-MdmX conf – confirmation of human Mdm2/MdmX interaction inhibitors. hit rate 55% among 10,000. Mdm2-MdmX binding, luminescent assay. shares compounds with Mdm2 MdmX PPI. inhibition, % at 8 µM; in the data active = inhibition above about 40%
Full FLuc ctr – counter-screen for Mdm2/MdmX inhibitors: full-length luciferase; shares compounds with Mdm2 MdmX PPI; AID 504607; SaOS-2 full-length luciferase counterscreen, luminescence; inhibition, % at 8 µM; hit rate 77% among 6,200;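 active = mean inhibition at 8 µM reaching about 37%, which flags the compound as non-specific, limit read from the data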;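 also: p53-null SaOS-2 cells with luciferase driven by a doxycycline-inducible promoter; compound on cells about two nights before reading with doxycycline added after day one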
A number is an active result; - = inactive; . = no result given. Compounds with a hit are over-represented: about 5.7% of the library has one in this group of screens.

SMILES	Beta cell apopt	SKKanGAS inh	Calb FLC	T cruzi inh	CSC inhib	Mdm2 MdmX PPI	Mdm2-MdmX conf	Full FLuc ctr
Nc1ccc(Cc2nc3cc4ccccc4cc3[nH]2)cc1	-	-	-	-	-	69	-	70
O=C1/C(=C/c2ccc([N+](=O)[O-])cc2)C=C(c2ccccc2)N1c1ccc(O)cc1	-	-	-	-	.	61	58	52
CCN1C(=O)c2cccc3c(S(=O)(=O)Nc4ncccc4C)ccc1c23	-	-	-	-	-	51.1	-	.
O=C(CCN1C(=O)/C(=C/c2ccccc2F)SC1=S)N[C@@H](CO)Cc1ccccc1	.	-	-	-	-	80	-	54
Oc1cc(-c2ccc(N3CCCCC3)nc2)cc2cccnc12	96	.	.	.	.	98	97	50
N#CC(c1ccc(Cl)nn1)c1ccc(Cl)cc1Cl (configuration not stated)	-	-	-	-	-	55.8	-	.
CN(C)CCCNc1cc(-c2ccccc2)nc2cc(-c3cccc(F)c3)nn12	-	-	-	-	-	63	-	51
COc1ccc(/C=C2/SC(=S)N(CCCC(=O)Nc3ccccc3C(=O)O)C2=O)cc1	-	-	-	-	-	-	.	.
CCOC(=O)c1c(C)n(-c2ccc(C)cc2)c2ccc(O)c(CN(C)C)c12	-	.	-	-	-	54	-	66
COc1cc(C(CC(=O)Nc2ccc(Cl)cn2)N2Cc3ccccc3C2=O)cc(OC)c1OC (configuration not stated)	-	-	-	-	-	-	.	.
O=c1cc(-c2cccc(F)c2)[nH]c2ccccc12	-	-	-	-	-	52	75	78
CCn1c(=O)c(C(=O)Nc2ccccc2)c(O)c2ccccc21	-	-	-	-	-	-	.	.
CC1CN(C(=O)c2ccccc2OCc2ccc(Cl)cc2Cl)CC(C)O1 (configuration not stated)	-	.	.	.	-	-	.	.
COC(=O)c1cc(=O)n(Cc2ccco2)c(=Nc2ccc(F)c(Cl)c2)s1	-	-	-	-	94	100	-	65
Cc1ccc2ncccc2c1[N+](=O)[O-]	-	-	-	-	-	-	.	.
O=C(Nc1nc(-c2ccc(S(=O)(=O)N3CCCCCC3)cc2)cs1)c1ccccc1	-	-	-	-	-	-	.	.
CCN(C[C@H]1N[C@@](C)(C(=O)OC)[C@H]2C(=O)N(C)C(=O)[C@@H]12)C(=O)Nc1ccccc1	-	.	.	.	.	-	.	.
Cc1cc(/C=C(\C#N)c2nc3ccccc3[nH]2)c(C)n1C	-	-	-	-	-	-	.	.
COc1ccc(CN(C)C2CCN(C)CC2)cc1OC	-	-	-	-	-	-	.	.
Cc1cc(=O)oc2cc(NC(=O)c3cccc(Br)c3)ccc12	-	-	-	-	-	66	-	.
CCC(C)[C@H](NC(=O)N1CC(=O)Nc2ccccc21)C(=O)Nc1ccccc1C (some centres not stated)	.	-	-	-	-	67.0	64.1	39.1
COc1ccc(/C=N\NC(=O)c2ccccc2F)cc1COc1ccc(F)cc1F	-	-	-	-	-	57.9	76.1	65.7
COc1ccc2[nH]c3c(c2c1)CCN1C(=O)C(CC(=O)NC(C)(C)C)C[C@H](C(=O)N2CCCCC2)[C@@]31CCc1ccccc1 (some centres not stated)	.	.	.	.	.	-	.	.
C[C@@H]1[C@H](O)C[C@@]23COC(=O)C2=CCC[C@@H]3[C@@]1(C)CC/C(=C/CO)CO	-	.	.	.	-	-	.	.
CCn1cc(C(c2ccccc2)C(C(C)=O)[N+](=O)[O-])c2ccccc21 (configuration not stated)	-	-	-	-	-	-	.	.
COc1ccc(NC(=O)c2sc3nc(N4CCOCC4)c4c(c3c2N)CC(C)(C)OC4)c(OC)c1	-	-	-	-	-	-	.	.
Cc1ccc(C(=O)NCCC(=O)NCc2ccco2)cc1	-	-	-	-	-	-	.	.
CC(=O)Nc1ccc(N=Cc2c(O)ccc3ccccc23)cc1	-	-	-	-	-	-	.	.
COC(=O)[C@]1(C)N[C@H](c2ccc(-c3ccc(Cl)c(Cl)c3)c(OC)c2)[C@@H]2C(=O)N(C)C(=O)[C@@H]21	-	-	-	-	-	65	40	49
COc1ccc([N+](=O)[O-])cc1NC(=O)CSCc1ccc(Br)cc1	-	-	-	-	.	51.2	-	.

Compound activity deposited in PubChem by several laboratories.
